Columns and labels:
[1] = (§1) Inhibition of Mycobacterium tuberculosis 20S open gate mutant using Suc-LLVY-AMC as substrate and measured every 30 secs for 30 mins by microtiter plate assay
Summary of the method: (§2)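 Mtb20S open-gate form, expressed and purified in-house, 8 nM in the enzyme solution. Buffer: 20 mM HEPES pH 7.5, 0.5 mM EDTA, 0.1 mg/mL BSA. Suc-LLVY-AMC at 100 µM final. Run at 25 °C with a three-fold inhibitor dilution series, DMSO under 0.5% final. Fluorescence 340/460 nm read every 30 s for 30 min. Rates fitted against log inhibitor concentration to give IC50; triplicate wells.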

[2] = tested on: human 20S proteasome subunit beta-5i versus Mycobacterium tuberculosis 20S open gate mutant; experiment: Selectivity index, ratio of IC50 for human 20S proteasome subunit beta-5i to IC50 for Mycobacterium tuberculosis 20S open gate mutant; type: toxicity; settings: read-out: Ratio IC50
[3] = tested on: human 20S proteasome subunit beta-5c versus Mycobacterium tuberculosis 20S open gate mutant; experiment: Selectivity index, ratio of IC50 for human 20S proteasome subunit beta-5c to IC50 for Mycobacterium tuberculosis 20S open gate mutant; type: toxicity; settings: read-out: Ratio IC50
[4] = tested on: Mycobacterium tuberculosis; experiment: as §1; summary of the method: as §2

## CC[C@@H]1CCCCN1C(=O)C[C@H](NC(=O)CCC(C)C)C(=O)N[C@@H](C)c1ncc(-c2ccc(F)cc2F)[nH]1
[1]
  IC50: 30 nM

## Cc1cc(C(=O)N[C@@H](CC(=O)N2CCC[C@@H]2c2ccccc2)C(=O)N[C@@H](C)c2ncc(-c3ccc(F)cc3F)[nH]2)no1
[2]
  selectivity ratio: > 7700
[1]
  IC50: 13 nM
[3]
  selectivity ratio: > 7700

## Cc1cc(C(=O)N[C@@H](CC(=O)N2CCC[C@@H]2c2ccccc2)C(=O)N[C@@H](C)c2ncc(-c3ccccc3F)[nH]2)no1
[2]
  selectivity ratio: > 12500
[1]
  IC50: 8 nM
[3]
  selectivity ratio: > 12500

## Cc1cc(C(=O)N[C@@H](CC(=O)N2CCC[C@@H]2c2ccccc2)C(=O)N[C@@H](C)c2ncc(-c3ccccc3)[nH]2)no1
[2]
  selectivity ratio: > 4000
[1]
  IC50: 25 nM
[3]
  selectivity ratio: > 4000

## Cc1cc(C(=O)N[C@@H](CC(=O)N2CCC[C@@H]2c2ccccc2)C(=O)N[C@@H](C)C(=O)NCc2c(F)cccc2F)no1
[2]
  selectivity ratio: 2870
[4]
  inhibition: Dose-dependent effect
[1]
  IC50: 7 nM
[3]
  selectivity ratio: > 14300

## COc1ccccc1CNC(=O)[C@H](C)NC(=O)[C@H](CC(=O)N1CCC[C@@H]1c1ccccc1)NC(=O)c1cc(C)on1
[2]
  selectivity ratio: > 1500
[4]
  inhibition: Dose-dependent effect
[1]
  IC50: 65 nM
[3]
  selectivity ratio: > 1500

## Cc1cc(C(=O)N[C@@H](CC(=O)N2CCC[C@@H]2c2ccccc2)C(=O)N[C@@H](C)C(=O)NCc2ccc(F)cc2F)no1
[2]
  selectivity ratio: 2630
[4]
  inhibition: Dose-dependent effect
[1]
  IC50: 3 nM
[3]
  selectivity ratio: > 33300

## Cc1cc(C(=O)N[C@@H](CC(=O)N2CCCC[C@@H]2C)C(=O)N[C@@H](C)C(=O)NCc2ccc(F)cc2F)no1
[2]
  selectivity ratio: 3.7
[4]
  inhibition: Dose-dependent effect
[1]
  IC50: 7 nM
[3]
  selectivity ratio: 202

## Cc1cc(C(=O)N[C@@H](CC(=O)N2CCCC[C@@H]2C)C(=O)N[C@@H](C)c2ncc(-c3ccccc3)[nH]2)no1
[1]
  IC50: 470 nM
